Results taken from ChEMBL document CHEMBL3526053, “Species-dependent uptake of glycylsarcosine but not oseltamivir in Pichia pastoris expressing the rat, mouse, and human intestinal peptide transporter PEPT1” (Drug Metab Dispos, 2012).

Columns and labels:
Assay type in all cases: ADME
[1] = molecular target: T1, Solute carrier family 15 member 1 (Homo sapiens, UniProt P46059); experiment: Drug uptake in Pichia pastoris GS115 expressing human recombinant PEPT1 at 5 uM after 30s by dual-channel liquid scintillation counting analysis in presence of cefazolin relative to control; settings: 0.5 min
T1 sequence (P46059 whole entry): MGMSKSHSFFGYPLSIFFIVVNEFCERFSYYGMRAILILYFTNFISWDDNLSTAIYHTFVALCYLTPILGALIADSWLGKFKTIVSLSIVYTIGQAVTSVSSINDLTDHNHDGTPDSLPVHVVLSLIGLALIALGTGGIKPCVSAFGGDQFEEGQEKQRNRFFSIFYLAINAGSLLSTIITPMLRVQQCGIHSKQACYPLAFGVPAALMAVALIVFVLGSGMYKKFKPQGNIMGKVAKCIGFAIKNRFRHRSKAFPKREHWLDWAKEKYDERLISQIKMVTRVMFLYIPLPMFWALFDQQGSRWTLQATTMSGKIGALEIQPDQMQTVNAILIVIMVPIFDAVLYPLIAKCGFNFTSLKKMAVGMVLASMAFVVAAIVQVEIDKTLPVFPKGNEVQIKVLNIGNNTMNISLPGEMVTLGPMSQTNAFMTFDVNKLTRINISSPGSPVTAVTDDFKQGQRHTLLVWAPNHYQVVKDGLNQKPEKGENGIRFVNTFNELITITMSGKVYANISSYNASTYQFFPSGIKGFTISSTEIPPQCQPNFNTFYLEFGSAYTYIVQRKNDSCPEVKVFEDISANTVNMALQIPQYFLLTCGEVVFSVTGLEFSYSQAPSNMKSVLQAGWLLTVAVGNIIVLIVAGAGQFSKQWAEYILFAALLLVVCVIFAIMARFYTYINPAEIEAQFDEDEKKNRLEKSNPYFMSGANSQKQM
Summary of the method: (§1)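 [3H]GlySar 5.0 µM final, 30-s uptake at 24°C in 100 mM potassium phosphate pH 6.5, with or without a potential inhibitor at 10 mM. Cells are methanol-induced transformants. Values are vector-subtracted and expressed as percent of buffer control. Mean ± SE (n=3). ANOVA with Dunnett's test.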

[2] = molecular target: T1, Solute carrier family 15 member 1; experiment: Drug uptake in Pichia pastoris GS115 expressing human recombinant PEPT1 at 5 uM after 30s by dual-channel liquid scintillation counting analysis in presence of L-histidine relative to control; settings: 0.5 min; summary of the method: as §1
[3] = molecular target: T2, Solute carrier family 15 member 1 (Rattus norvegicus, UniProt P51574); experiment: Drug uptake in Pichia pastoris GS115 expressing rat recombinant PEPT1 at 5 uM after 30s by dual-channel liquid scintillation counting analysis in presence of acyclovir relative to control; settings: in vivo, 0.5 min; summary of the method: as §1
T2 sequence (P51574 whole entry): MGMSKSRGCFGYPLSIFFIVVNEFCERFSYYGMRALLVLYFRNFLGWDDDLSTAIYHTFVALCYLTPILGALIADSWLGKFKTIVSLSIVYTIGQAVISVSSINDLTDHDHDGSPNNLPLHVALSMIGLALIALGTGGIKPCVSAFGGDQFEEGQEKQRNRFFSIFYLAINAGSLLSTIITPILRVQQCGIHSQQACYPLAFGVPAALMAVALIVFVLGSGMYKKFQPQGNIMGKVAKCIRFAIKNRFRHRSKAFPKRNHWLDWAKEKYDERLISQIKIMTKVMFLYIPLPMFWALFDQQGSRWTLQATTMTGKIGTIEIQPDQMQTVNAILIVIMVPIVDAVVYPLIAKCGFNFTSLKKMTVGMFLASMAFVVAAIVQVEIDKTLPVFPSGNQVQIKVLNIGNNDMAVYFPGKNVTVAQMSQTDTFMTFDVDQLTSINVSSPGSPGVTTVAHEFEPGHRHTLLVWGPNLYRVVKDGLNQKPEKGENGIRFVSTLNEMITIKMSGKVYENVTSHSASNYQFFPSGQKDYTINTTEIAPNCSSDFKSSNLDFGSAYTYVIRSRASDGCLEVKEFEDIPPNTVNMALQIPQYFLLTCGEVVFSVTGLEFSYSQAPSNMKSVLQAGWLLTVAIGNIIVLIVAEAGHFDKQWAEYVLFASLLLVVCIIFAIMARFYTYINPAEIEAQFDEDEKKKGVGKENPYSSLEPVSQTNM

[4] = molecular target: T2, Solute carrier family 15 member 1; experiment: Drug uptake in Pichia pastoris GS115 expressing rat recombinant PEPT1 at 5 uM after 30s by dual-channel liquid scintillation counting analysis in presence of GlyPro relative to control; settings: in vivo, 0.5 min; summary of the method: as §1
[5] = molecular target: T1, Solute carrier family 15 member 1; experiment: Drug uptake in Pichia pastoris GS115 expressing human recombinant PEPT1 at 5 uM after 30s by dual-channel liquid scintillation counting analysis in presence of cephalothin relative to control; settings: 0.5 min; summary of the method: as §1
[6] = molecular target: T3, PEPT1 (Homo sapiens, UniProt P46059); experiment: Drug uptake in Pichia pastoris GS115 expressing human recombinant PEPT1 at 5 uM after 30 mins by dual-channel liquid scintillation counting analysis relative to vector control; settings: read-out: FC
T3 sequence (P46059 whole entry): T1 sequence (P46059 whole entry)
Summary of the method: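 5.0 µM radiolabelled substrate ([3H]GlySar or [14C]oseltamivir) is incubated 30 min at 24°C with induced transformants in 100 mM potassium phosphate pH 6.5. Cell-associated radioactivity is counted by scintillation after standing 24 h and normalised to OD600. Results are compared with pPIC3.5K vector-alone cells. Mean ± SE (n=6).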

[7] = molecular target: T2, Solute carrier family 15 member 1; experiment: Drug uptake in Pichia pastoris GS115 expressing rat recombinant PEPT1 at 5 uM after 30s by dual-channel liquid scintillation counting analysis in presence of cefadroxil relative to control; settings: in vivo, 0.5 min; summary of the method: as §1
[8] = molecular target: T2, Solute carrier family 15 member 1; experiment: Activity at rat recombinant PEPT1 expressed in Pichia pastoris GS115 assessed as non-saturable rate constant after 30s by dual-channel liquid scintillation counting analysis
Summary of the method: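 [3H]GlySar concentration series 0.005-10 mM, 30-s uptake at 24°C in 100 mM potassium phosphate pH 6.5. Cells come from His+Mut+ GS115 transformants induced 20-24 h in methanol medium. Uptake is normalised to OD600. Data are fitted to Michaelis-Menten plus a first-order nonsaturable term (Kd), weighting unity. Parameters are mean ± SE (n=9).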

[9] = molecular target: T1, Solute carrier family 15 member 1; experiment: Drug uptake in Pichia pastoris GS115 expressing human recombinant PEPT1 at 5 uM after 30s by dual-channel liquid scintillation counting analysis in presence of cephapirin relative to control; settings: 0.5 min; summary of the method: as §1

Drug uptake [1]: 81.1% | Drug uptake [2]: 122% | Drug uptake [3]: 109% | Drug uptake [4]: 0.6% | Drug uptake [5]: 84.8% | uptake ratio at 0.5 h, 5 µM [6]: 30 | Drug uptake [7]: 23.1% | Kd [8]: 2.21 uL/OD/min | Drug uptake [9]: 100%
SMILES: [3H]C(C(=O)O)N(C)C(=O)CN (centres undefined)
